Measured values as given in ChEMBL document CHEMBL2417493, “Novel cycloalkylthiophene-imine derivatives bearing benzothiazole scaffold: synthesis, characterization and antiviral activity evaluation” (Bioorg Med Chem Lett, 2013).
Values after ≈ are worked out from the molar mass of the structure shown. Active and inactive are the calls of the source. No cut-off for these calls is given here.

Assays:
[1] = Cytotoxicity against human HepG2 cells after 72 hrs by MTT assay; assay type: cell-based
In short: (§1)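 MTT assay on RD (rhabdomyosarcoma), HepG2 and HeLa cell lines. CC50 is the concentration that cut cell viability by 50% relative to 0.1% DMSO-treated mock-control cells. Values are mean and SD of three independent experiments.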

[2] = Cytotoxicity against human HeLa cells after 72 hrs by MTT assay; assay type: cell-based; in short: as §1
Enterovirus [3] = assay: Antiviral activity against Enterovirus 71 infected in human rhabdomyosarcoma cells assessed as inhibition of virus-induced cytopathogenicity after 48 hrs by crystal violet staining method; assay type: functional, organism-based
In short: (§2)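 Virus–cell pairings were EV71 in RD, CVB5 in HepG2, ADV7 in HeLa and influenza A H1N1 in MDCK. Compounds were added […], and total infectivity was read by crystal violet staining. EC50 is the concentration reducing viral replication by 50%. Values are mean SD of three independent experiments.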

unidentified adenovirus [4] = assay: Antiviral activity against Adenovirus type 7 infected in human HeLa cells assessed as inhibition of virus-induced cytopathogenicity at 32 ug/ml after 48 hrs by crystal violet staining method; assay type: functional
In short: (§3)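 Single-concentration screen with these pairings: RD/EV71, HepG2/CVB5, HeLa/ADV7, MDCK/H1N1. Cells were infected and kept 48 h in the presence of compound at one fixed concentration; some EV71 tests used the lower level. Inhibition of virus proliferation was read by crystal violet staining.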

[5] = Cytotoxicity against human rhabdomyosarcoma cells after 72 hrs by MTT assay; assay type: cell-based, Rhabdomyosarcoma cell; in short: as §1
Coxsackievirus B5 [6] = assay: Antiviral activity against Coxsackievirus B5 infected in human HepG2 cells assessed as inhibition of virus-induced cytopathogenicity at 32 ug/ml after 48 hrs by crystal violet staining method; assay type: functional; in short: as §3
Coxsackievirus B5 [7] = assay: Antiviral activity against Coxsackievirus B5 infected in human HepG2 cells assessed as inhibition of virus-induced cytopathogenicity after 48 hrs by crystal violet staining method; assay type: functional, organism-based; in short: as §2
unidentified adenovirus [8] = assay: Antiviral activity against Adenovirus type 7 infected in human HeLa cells assessed as inhibition of virus-induced cytopathogenicity after 48 hrs by crystal violet staining method; assay type: functional, organism-based; in short: as §2
Influenza A virus [9] = assay: Antiviral activity against influenza A virus H1N1 infected in dog MDCK cells assessed as inhibition of virus-induced cytopathogenicity at 32 ug/ml after 48 hrs by crystal violet staining method; assay type: functional, organism-based; in short: as §3
Enterovirus [10] = assay: Antiviral activity against Enterovirus 71 infected in human rhabdomyosarcoma cells assessed as inhibition of virus-induced cytopathogenicity at 32 ug/ml after 48 hrs by crystal violet staining method; assay type: functional; in short: as §3
Influenza A virus [11] = assay: Antiviral activity against influenza A virus H1N1 infected in dog MDCK cells assessed as inhibition of virus-induced cytopathogenicity after 48 hrs by crystal violet staining method; assay type: functional, organism-based; in short: as §2

Row | Structure (SMILES) | CC50 at 72 h [1] [µg/mL] | CC50 at 72 h [2] [µg/mL] | inhibition (INH) (Enterovirus [3]) [%] | inhibition (unidentified adenovirus [4]) | CC50 at 72 h [5] [µg/mL] | inhibition (Coxsackievirus B5 [6]) | inhibition (INH) (Coxsackievirus B5 [7]) [%] | inhibition (INH) (unidentified adenovirus [8]) [%] | inhibition (Influenza A virus [9]) | inhibition (Enterovirus [10]) | inhibition (INH) (Influenza A virus [11]) [%]
1 | Clc1ccc(/C=N/c2sc3c(c2-c2nc4ccccc4s2)CCCC3)cc1 | 397 (≈ 970 µM) | 431 (≈ 1050 µM) | <50 | Active | 367 (≈ 898 µM) | Active | <50 | <50 | Active | Active | <50
2 | COc1cc(/C=N/c2sc3c(c2-c2nc4ccccc4s2)CCCC3)cc(OC)c1OC | 301 (≈ 648 µM) | 448 (≈ 963 µM) | <50 | Active | 381 (≈ 821 µM) | Active | <50 | <50 | Active | Active | <50
3 | O=[N+]([O-])c1ccc(/C=N/c2sc3c(c2-c2nc4ccccc4s2)CCCC3)cc1 | 454 (≈ 1080 µM) | 357 (≈ 850 µM) | <50 | Active | 316 (≈ 754 µM) | Active | <50 | <50 | Active | Active | <50
4 | Clc1ccc2sc(-c3c(/N=C/C=C/c4ccccc4)sc4c3CCCC4)nc2c1 | 114 (≈ 262 µM) | 150 (≈ 346 µM) | <50 | Active | 212 (≈ 486 µM) | Active | <50 | <50 | Active | Active | <50
5 | C(=C\c1ccccc1)/C=N/c1sc2c(c1-c1nc3ccccc3s1)CCC2 | 215 (≈ 555 µM) | 100 (≈ 259 µM) | <50 | Active | 122 (≈ 317 µM) | Active | <50 | <50 | Active | Active | <50
6 | Clc1ccc(/C=N/c2sc3c(c2-c2nc4ccccc4s2)CCC3)c(Cl)c1 | 310 (≈ 722 µM) | 345 (≈ 804 µM) | <50 | Active | 160 (≈ 372 µM) | Active | <50 | <50 | Active | Active | <50
7 | FC(F)(F)c1ccc(/C=N/c2sc3c(c2-c2nc4ccccc4s2)CCCC3)cc1 | 361 (≈ 816 µM) | 368 (≈ 833 µM) | <50 | Active | 250 (≈ 566 µM) | Active | <50 | <50 | Active | Active | <50
8 | Fc1ccccc1/C=N/c1sc2c(c1-c1nc3ccccc3s1)CCC2 | 394 (≈ 1040 µM) | 355 (≈ 938 µM) | <50 | Active | 270 (≈ 713 µM) | Active | <50 | <50 | Active | Active | <50
9 | Clc1ccc2sc(-c3c(/N=C/C=C/c4ccccc4)sc4c3CCC4)nc2c1 | 14.9 (≈ 35.4 µM) | 200 (≈ 476 µM) | <50 | Active | 122 (≈ 291 µM) | Active | <50 | <50 | Active | Active | <50
10 | Clc1ccccc1/C=N/c1sc2c(c1-c1nc3ccccc3s1)CCC2 | 180 (≈ 456 µM) | 138 (≈ 350 µM) | <50 | Active | 123 (≈ 312 µM) | Active | <50 | <50 | Active | Active | <50
